Source: ChEMBL document CHEMBL3596120, “Discovery of natural alkaloid bouchardatine as a novel inhibitor of adipogenesis/lipogenesis in 3T3-L1 adipocytes” (Bioorg Med Chem, 2015)
The source made the active and inactive calls.

Key:
[1] = Cytotoxicity against mouse 3T3L1 cells at 1 to 50 uM incubated for 1 to 9 days by LDH assay; assay type: cell-based; conditions: 3t3-l1, 50 µM
Procedure, shortened: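 3T3-L1 adipocytes seeded at 7 × 10^3 cells/well, then treated 24 h later with DMSO vehicle as control. LDH in media and in cell lysates measured with a commercial kit. Cytotoxicity = LDH released into medium / maximal LDH release × 100. Maximum: […]. Blank: medium without cells.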

[2] = Cytotoxicity against mouse 3T3L1 cells assessed effect on cell morphology at 1 to 50 uM incubated for 1 to 9 days by microscopy; assay type: cell-based; conditions: 3t3-l1, 50 µM
[3] = test system: 3T3-L1; assay: Inhibition of adipogenesis in mouse 3T3L1 cells assessed as reduction in triglyceride content at 1 to 50 uM by colorimetric assay; assay type: functional, cell-based
[4] = test system: 3T3-L1; assay: Inhibition of adipogenesis in mouse 3T3L1 cells assessed as reduction in cell size at 1 to 50 uM by oil Red-O staining based microscopy; assay type: functional
Procedure, shortened: (§1)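 After 3T3-L1 differentiation (IBMX/dexamethasone/insulin induction, insulin, then basal medium), cells were PBS-washed and fixed in 4% formalin for 60 min. Stained with filtered Oil Red O for 30 min at room temperature and imaged at 40× objective. Dye eluted with isopropanol and read at 510 nm. Three independent experiments.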

[5] = test system: 3T3-L1; assay: Inhibition of adipogenesis in mouse 3T3L1 cells assessed as reduction in lipid droplets at 1 to 50 uM by oil Red-O staining based microscopy; assay type: functional, cell-based; procedure, shortened: as §1
[6] = test system: 3T3-L1; assay: Inhibition of adipogenesis in mouse 3T3L1 cells assessed as reduction in cell finger ring diameter size at 1 to 50 uM by oil Red-O staining based microscopy; assay type: functional; procedure, shortened: as §1
[7] = test system: 3T3-L1; assay: Inhibition of adipogenesis in mouse 3T3L1 cells assessed as reduction in lipid content at 25 uM by colorimetric assay; assay type: functional
[8] = test system: HepG2; assay: Cytotoxicity against human HepG2 cells at 1 to 100 uM by MTT assay; assay type: cell-based; conditions: hepg2, 100 µM
Procedure, shortened: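 HepG2 cells seeded at 7 × 10^3 cells/well. After 24 h, treated with 1, 10, 25, 50 or 100 µM; DMSO vehicle control. After the set time, MTT at 0.5 mg/mL was added for 4 h at 37 °C. Formazan dissolved in DMSO and read at 490 nm. Run in triplicate.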

[9] = test system: HepG2; assay: Inhibition of oleic acid-induced adipogenesis in human HepG2 cells assessed as reduction in triglyceride content by colorimetric assay; assay type: functional, cell-based
Procedure, shortened: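 HepG2 cells loaded with 0.5 mM oleic acid sodium, with or without compound. Lysed in 0.2% Triton X-100 in water and sonicated. TG measured colorimetrically and normalised to cellular protein. Blank: no oleate. Three independent experiments.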

[10] = test system: 3T3-L1; assay: Inhibition of adipogenesis in mouse 3T3L1 cells assessed as reduction in triglyceride content at 25 uM treated on day 0 to 3 by colorimetric assay; assay type: functional; conditions: 3T3-L1, 0 h
[11] = test system: 3T3-L1; assay: Inhibition of adipogenesis in mouse 3T3L1 cells assessed as reduction in triglyceride content at 25 uM treated on day 3 to 6 by colorimetric assay; assay type: functional; conditions: 3T3-L1, 72 h
[12] = test system: 3T3-L1; assay: Inhibition of adipogenesis in mouse 3T3L1 cells assessed as reduction in triglyceride content at 25 uM treated on day 6 to 9 by colorimetric assay; assay type: functional; conditions: 3T3-L1, 144 h
[13] = test system: 3T3-L1; assay: Inhibition of adipogenesis in mouse 3T3L1 cells assessed as reduction in triglyceride content at 25 uM treated on day 0 to 3 by oil Red-O staining based microscopy; assay type: functional, cell-based; procedure, shortened: as §1
[14] = test system: 3T3-L1; assay: Inhibition of adipogenesis in mouse 3T3L1 cells assessed as reduction in triglyceride content at 25 uM treated on day 0 to 6 by oil Red-O staining based microscopy; assay type: functional, cell-based; procedure, shortened: as §1
[15] = test system: 3T3-L1; assay: Inhibition of adipogenesis in mouse 3T3L1 cells assessed as reduction in triglyceride content at 25 uM treated on day 0 to 9 by oil Red-O staining based microscopy; assay type: functional, cell-based; procedure, shortened: as §1
[16] = test system: 3T3-L1; assay: Inhibition of adipogenesis in mouse 3T3L1 cells assessed as reduction in triglyceride content at 25 uM treated on day 3 to 6 by oil Red-O staining based microscopy; assay type: functional, cell-based; procedure, shortened: as §1
[17] = test system: 3T3-L1; assay: Inhibition of adipogenesis in mouse 3T3L1 cells assessed as reduction in triglyceride content at 25 uM treated on day 3 to 9 by oil Red-O staining based microscopy; assay type: functional, cell-based; procedure, shortened: as §1
[18] = test system: 3T3-L1; assay: Inhibition of adipogenesis in mouse 3T3L1 cells assessed as reduction in triglyceride content at 25 uM treated on day 6 to 9 by oil Red-O staining based microscopy; assay type: functional, cell-based; procedure, shortened: as §1
[19] = test system: 3T3-L1; assay: Induction of cell cycle arrest in mouse 3T3L1 cells assessed as accumulation at G2/M phase at 1 to 50 uM by flow cytometry; assay type: functional, cell-based
[20] = test system: 3T3-L1; assay: Induction of cell cycle arrest in mouse 3T3L1 cells assessed as accumulation at G0/G1 phase at 1 to 50 uM after 24 hrs by flow cytometry; assay type: functional, cell-based
[21] = test system: 3T3-L1; assay: Induction of cell cycle arrest in mouse 3T3L1 cells assessed as accumulation at S phase at 25 uM after 24 hrs by flow cytometry (reference value: 18%); assay type: functional
[22] = test system: 3T3-L1; assay: Induction of cell cycle arrest in mouse 3T3L1 cells assessed as accumulation at G0/G1 phase at 25 uM after 24 hrs by flow cytometry (reference value: 42%); assay type: functional
[23] = test system: 3T3-L1; assay: Induction of cell cycle arrest in mouse 3T3L1 cells assessed as accumulation at G2/M phase at 25 uM after 24 hrs by flow cytometry (reference value: 29%); assay type: functional
[24] = Reduction in C/EBPbeta mRNA expression in mouse 3T3L1 cells after 72 hrs by RT-PCR method; assay type: functional, cell-based; conditions: 3T3-L1
Procedure, shortened: (§2)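 3T3-L1 preadipocytes grown in DMEM with 10% FBS at 37 °C under 5% CO2. Differentiation starts 2 days post-confluence (day 0) with IBMX, 100 ng/mL dexamethasone and insulin for 3 d, then insulin in 10% FBS/DMEM for 3 d, then basic medium for 3 d. Compound is added on day 0 and renewed at day 3. Vehicle control receives the same volume of DMSO.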

[25] = Reduction in C/EBPalpha mRNA expression in mouse 3T3L1 cells at 1 to 50 uM after 72 hrs by RT-PCR method; assay type: functional, cell-based; conditions: 3T3-L1
[26] = Reduction in PPARgamma mRNA expression in mouse 3T3L1 cells at 1 to 50 uM after 72 hrs by RT-PCR method; assay type: functional, cell-based; conditions: 3T3-L1; procedure, shortened: as §2

O=Cc1c(-c2nc3ccccc3c(=O)[nH]2)[nH]c2ccccc12
< 10%: inhibition at 25 µM [12]
Non-toxic: Activity [1] | Activity [2] | Activity [8]
57%: Activity [23]
30%: inhibition at 25 µM [11]
40%: Activity [22]
50%: inhibition at 25 µM [7] | inhibition at 25 µM [10]
5%: Activity [21]
active: inhibition [3] Dose-dependent effect | inhibition [4] | inhibition [5] | inhibition [6] | inhibition [9] Dose-dependent effect | inhibition [13] | inhibition [14] | inhibition [15] | inhibition [16] | inhibition [17] | inhibition [18] | Activity [19] | Activity [20] Dose-dependent effect | Activity [24] Dose-dependent effect | Activity [25] | Activity [26]
